A word on the pIC50: it is the IC50 on a negative log10 scale, so that one unit is a factor of ten. Read a high pIC50 as a low IC50. By inhibition is commonly meant the percentage by which the read-out fell short of the control.

This is an account of results in ChEMBL document CHEMBL1156926, “CoMFA analysis of tgDHFR and rlDHFR based on antifolates with 6-5 fused ring system using the all-orientation search (AOS) routine and a modified cross-validated r(2)-guided region selection (q(2)-GRS) routine and its initial application” (Bioorg Med Chem, 2010).

Assay [1] concerns the target T1, Dihydrofolate reductase (Rattus norvegicus, UniProt Q920D2).
T1 sequence (Q920D2 whole entry): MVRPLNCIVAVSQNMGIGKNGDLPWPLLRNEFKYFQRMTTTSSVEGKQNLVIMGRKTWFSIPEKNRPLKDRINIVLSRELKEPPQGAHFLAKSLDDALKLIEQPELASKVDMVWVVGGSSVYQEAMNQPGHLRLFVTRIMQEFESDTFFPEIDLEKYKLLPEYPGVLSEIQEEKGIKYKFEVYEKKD
The experiment in a line: Inhibition of rat liver DHFR by spectrophotometric assay.

Assay [2] deals with T2, Bifunctional dihydrofolate reductase-thymidylate synthase (Toxoplasma gondii, UniProt Q07422).
T2 sequence (Q07422 whole entry): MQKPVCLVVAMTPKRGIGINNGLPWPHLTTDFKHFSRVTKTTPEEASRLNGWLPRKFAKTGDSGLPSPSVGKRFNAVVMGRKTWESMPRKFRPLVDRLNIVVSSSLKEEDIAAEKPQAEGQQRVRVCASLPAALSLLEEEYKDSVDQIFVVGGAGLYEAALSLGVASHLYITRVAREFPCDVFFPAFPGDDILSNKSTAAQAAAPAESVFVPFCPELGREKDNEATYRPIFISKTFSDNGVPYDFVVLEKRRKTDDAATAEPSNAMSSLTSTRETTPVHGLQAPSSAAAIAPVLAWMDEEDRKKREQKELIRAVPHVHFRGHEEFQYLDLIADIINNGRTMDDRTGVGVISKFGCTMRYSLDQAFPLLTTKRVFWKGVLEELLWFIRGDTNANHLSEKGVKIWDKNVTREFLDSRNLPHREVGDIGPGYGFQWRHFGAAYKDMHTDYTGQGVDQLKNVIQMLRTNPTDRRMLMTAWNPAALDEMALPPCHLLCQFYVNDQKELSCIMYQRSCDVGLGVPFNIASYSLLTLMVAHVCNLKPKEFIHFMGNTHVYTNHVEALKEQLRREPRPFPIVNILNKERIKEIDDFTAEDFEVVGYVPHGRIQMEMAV
The experiment in a line: Inhibition of Toxoplasma gondii DHFR by spectrophotometric assay.

Assay [3] addresses T1, Dihydrofolate reductase. Put plainly: Inhibition of rat liver DHFR using dihydrofolic acid substrate and NADPH cofactor by spectrophotometric assay.
Assay [4] deals with T2, Bifunctional dihydrofolate reductase-thymidylate synthase. Put plainly: Inhibition of Toxoplasma gondii DHFR using dihydrofolic acid substrate and NADPH cofactor by spectrophotometric assay.
Assay [5] deals with Toxoplasma gondii. Put plainly: Antimicrobial activity against Toxoplasma gondii RH infected in BALB/c mouse assessed as mouse survival at 50 mg/kg, ip after 5 days. In kind it is functional. Particulars: route intraperitoneal.
Assay [6] concerns the target T3, Dihydrofolate reductase (Rattus norvegicus) (UniProt Q920D2).
T3 sequence (whole entry): T1 sequence (Q920D2 whole entry)
Particulars: 24.6 uM.

Assay [7] deals with Toxoplasma gondii. The experiment in a line: Antimicrobial activity against Toxoplasma gondii RH infected in BALB/c mouse assessed as reduction of parasite level at 50 mg/kg, ip relative to untreated control. In kind it is functional. The following applies: route intraperitoneal. The method, boiled down: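 Female BALB/c mice (18-20 g) inoculated i.p. with 5 × 10³ cultured RH trophozoites. Treatment began 4 h after inoculation: 50 mg/kg/day i.p. (amount injected). Where folic acid was used, it was given in drinking water at 10 microgram/ml. Survival was recorded to day 5 and mice were harvested on day 6. Parasites in peritoneal exudate were counted per 1000x field (10 microliters spread over 1 cm²).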

Assay [8] deals with Toxoplasma gondii. The following applies: RH, 50 mg/kg.
Assay [9] concerns Toxoplasma gondii. Particulars: RH, 50 mg/kg. This is another data set of the same source.

Each structure is given as a SMILES string. pIC50: −log10 of the molar value. The source made the active and inactive calls. The rule behind the calls is not given here. A value given as a limit tells only on which side of the number the result lay.

Regarding `Nc1nc(N)c2c(CNc3cccc4c3CCCC4)c[nH]c2n1`, at Dihydrofolate reductase [1], the pIC50 was 4.23.

On to `Nc1nc(N)c2c(CCCc3ccccc3)c[nH]c2n1`, for which the pIC50 against Dihydrofolate reductase [1] is 5.07; in assay [2], 5.57.

Regarding `CCn1c2ccccc2c2cc(N(C)Cc3coc4nc(N)nc(N)c34)ccc21`, the pIC50 against Dihydrofolate reductase [1] is 4.61; in assay [2], 4.65.

Take `Nc1nc(N)c2c(CSc3ccccc3-c3ccccc3)coc2n1`: the pIC50 against Dihydrofolate reductase [1] is 4.31; in assay [2] it was 3.98.

On to `Nc1nc(N)c2c(CNc3cccc4cc5ccccc5cc34)coc2n1`, for which the pIC50 on Dihydrofolate reductase [1] is less than 4.29.

On to `Nc1nc(N)c2c(CNc3ccc4c(c3)C(O)c3ccccc3-4)coc2n1` (stereo unspecified), for which the pIC50 was less than 4.89 against Dihydrofolate reductase [1] and 4.20 in assay [2].

On to `Cc1[nH]c2nc(N)nc(N)c2c1Sc1cccc2c1CCCC2`, for which the pIC50 at Dihydrofolate reductase [1] was 4.40.

Take `Nc1nc(N)c2c(CSc3ccccc3Oc3ccccc3)coc2n1`: the pIC50 against Dihydrofolate reductase [1] is 4.74; in [2] it was 4.42.

Consider `Cc1[nH]c2nc(N)nc(N)c2c1Sc1ccc(Cl)cc1Cl`, for which the figures for the pIC50 (at Dihydrofolate reductase [1]; in assay [2]) were 4.46 and 4.55, respectively.

At Dihydrofolate reductase [1], `COc1ccc(OC)c(CCCc2c[nH]c3nc(N)nc(N)c23)c1` gave a pIC50 of 4.93.

`Cc1cc(C)cc(Sc2[nH]c3nc(N)nc(N)c3c2C)c1` showed a pIC50 against Dihydrofolate reductase [3] of 5.12.

Compound `Nc1nc(N)c2c(CNc3ccc4c(c3)Cc3ccccc3-4)coc2n1` gave a pIC50 at Dihydrofolate reductase [1] of less than 5.00.

For `Nc1nc(N)c2c(CSc3cccc(Oc4ccccc4)c3)coc2n1`, the pIC50 against Dihydrofolate reductase [1] was 4.41; in [2] it was 4.72.

In the case of `CCn1c2ccccc2c2cc(NCc3coc4nc(N)nc(N)c34)ccc21`, the negative-log IC50 (pIC50) against Dihydrofolate reductase [1] was 4.90; in assay [2] it was 5.35.

Regarding `Cc1c(Sc2cc(Cl)c(Cl)cc2Cl)[nH]c2nc(N)nc(N)c12`, the pIC50 on Dihydrofolate reductase [3] is 5.52; in assay [4] it was 6.67.

For the compound `Cc1cccc(C)c1Sc1[nH]c2nc(N)nc(N)c2c1C.Cl`, the Survival in the assay with Toxoplasma gondii [5] is 100%.

As for `Nc1nc(N)c2c(CSc3ccc(Oc4ccccc4)cc3)coc2n1`, the pIC50 on Dihydrofolate reductase [1] was 4.19.

As to `Cc1c(Sc2ccc3ccccc3c2)[nH]c2nc(N)nc(N)c12`, the pIC50 at Dihydrofolate reductase [3] was 5.09; in [4] it was 5.80.

On to `COc1ccc(OC)c(Sc2c(C)[nH]c3nc(N)nc(N)c23)c1`, for which the figures for the pIC50 (on Dihydrofolate reductase [1]; in assay [2]) were less than 4.34 and 4.06, respectively.

As to `COc1ccc(-c2nc3nc(N)nc(N)c3[nH]2)c([N+](=O)[O-])c1OC`, the pIC50 against Dihydrofolate reductase [1] was less than 4.60.

The compound `COc1cc(Sc2[nH]c3nc(N)nc(N)c3c2C)cc(OC)c1OC` gave a pIC50 on Dihydrofolate reductase [3] of less than 4.61. In [6], this compound came in with an inhibition of 12%.

As to `Nc1nc(N)c2c(CSc3ccc4c(c3)CCCC4)c[nH]c2n1`, the results for the pIC50 (at Dihydrofolate reductase [1]; in [2]) were 4.08 and 5.04, respectively.

In the case of `Nc1nc(N)c2c(CCCc3ccc(OCc4ccccc4)cc3)c[nH]c2n1`, the negative logarithm of the IC50 (pIC50) against Dihydrofolate reductase [1] was 6.18; in assay [2] it was 5.80.

Turning to `Nc1nc(N)c2c(CSc3cccc(-c4ccccc4)c3)coc2n1`, the pIC50 is 4.51 against Dihydrofolate reductase [1] and 4.64 in [2].

At Dihydrofolate reductase [3], `Cc1cccc(C)c1Sc1[nH]c2nc(N)nc(N)c2c1C` [listing 1 of 2 here] showed a pIC50 of 6.41. In addition, in the assay on Toxoplasma gondii [5] (Toxoplasma gondii, RH, ip, 120 h), the survival at 50 mg/kg came out at 100%. In the assay with Toxoplasma gondii [7], the “fold change (FC)” value is listed as greater than 2.

The compound `COc1cc(CCCc2c[nH]c3nc(N)nc(N)c23)cc(OC)c1OC` gave a pIC50 on Dihydrofolate reductase [1] of 5.32.

Compound `Cc1[nH]c2nc(N)nc(N)c2c1Sc1ccc(Cl)cc1` gave a pIC50 against Dihydrofolate reductase [1] of 4.43.

Consider `Nc1nc(N)c2c(CSc3cccc4c3CCCC4)c[nH]c2n1`, for which the pIC50 at Dihydrofolate reductase [1] was 5.52; in [2], 6.09.

The compound `Nc1nc(N)c2c(CCCc3cc(Cl)ccc3Cl)c[nH]c2n1` showed a pIC50 against Dihydrofolate reductase [1] of 5.32.

`COc1ccc(OC)c(NCc2nc3c(N)nc(N)nc3[nH]2)c1` showed a pIC50 against Dihydrofolate reductase [1] of less than 4.54.

Consider `Cc1cccc(C)c1Sc1[nH]c2nc(N)nc(N)c2c1C` [listing 2 of 2 here], for which the inhibition result in the assay with Toxoplasma gondii [8] and in the assay on Toxoplasma gondii [9] was “Active” each time.

For the compound `Nc1nc(N)c2c(CCCc3ccc4c(c3)CCCC4)c[nH]c2n1`, on Dihydrofolate reductase [1], the pIC50 was 5.96.

With `Nc1nc(N)c2c(CSc3ccc(-c4ccccc4)cc3)coc2n1`, the pIC50 was 3.45 against Dihydrofolate reductase [1] and 4.10 in [2].

Turning to `Cc1[nH]c2nc(N)nc(N)c2c1Sc1ccccc1`, the values for the pIC50 (against Dihydrofolate reductase [1]; in [2]) were less than 4.48 and 4.09, respectively.

`Cc1[nH]c2nc(N)nc(N)c2c1Sc1cccc(Cl)c1` gave a pIC50 at Dihydrofolate reductase [1] of 4.19.
